In paper PMC8760560 (iScience, 2021):
Blank lines part the entries; values can stand above or below the molecule they belong to.

How the values were obtained:
[1] = tested on: mouse embryonic stem (ES) cells; settings: 100 μM; ref Wei et al., 2012; cited from earlier work
[2] = tested on: cADPR-evoked Ca^2+ release; test: cADPR-evoked Ca2+ release in sea urchin egg homogenate; format: biochemical, Strongylocentrotus purpuratus; settings: for mode of inhibition of cADPR action: cADPR concentration-response curves at increasing inhibitor concentrations; for inhibition of cADPR-evoked Ca2+ signals: primary screen, 6 min preincubation
How it was run: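 Primary screen in S. purpuratus egg homogenate, loaded with Ca2+ and 3 μM fluo-3 at 17°C and diluted stepwise to 1.25% over 3 h. Fluo-3 was read at ex 485/em 525 nm. Library compounds at 25 μM final were preincubated for 6 min (35 cycles), then cADPR 300 nM final was added. Screens ran in singlicate or duplicate, with Z' calculated from vehicle and cADPR responses.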

[3] = tested on: NAADP-evoked Ca^2+ release; settings: data from a recent screen against NAADP action; ref Gunaratne et al., 2018; cited from earlier work
RyR1 = RyR1 (Sus scrofa, UniProt P16960); test: [3H]-ryanodine binding to skeletal SR vesicles; parameters: species or system porcine
How it was run: (§1)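 Porcine SR vesicles, skeletal (1 mg/mL, 10 nM [3H]-ryanodine) and cardiac (3 mg/mL, 7.5 nM [3H]-ryanodine), were incubated for 3 h at 37°C with test compound or 0.02% DMSO. The pH 7.0 K-PIPES buffer contained 150 mM KCl, 0.1 μM calmodulin, GSH, DTT, 1 mM EGTA and CaCl2 giving 100 nM or 30 μM free Ca2+. Non-specific binding was defined with 40 μM unlabeled ryanodine. Bound ligand was filtered and counted by scintillation, and expressed relative to DMSO. Three SR batches, triplicates.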

RyR2 = RyR2 (Sus scrofa, UniProt A0A5G2R1W3); test: [3H]-ryanodine binding to cardiac SR vesicles; parameters: species or system porcine
How it was run: as §1

U2OS cells = test: cADPR microinjection into single U2OS cells expressing GCaMP-6M; format: cell-based, human; settings: 5 μM preincubation; cADPR 30 μM pipette concentration
How it was run: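 U2OS cells were transfected with GCaMP-6M two days prior, seeded on collagen dishes and perfused with Ca2+-free HBSS. Cells in 5 μM test compound or 0.05% DMSO were microinjected with intracellular buffer (110 mM KCl, 10 mM NaCl, 20 mM HEPES, pH 7.2) containing vehicle or cADPR, giving about 300 nM intracellular. Spinning-disk imaging (ex 488 nm) gave peak ΔF/F0 and area under curve. Data from three independent experiments, mean ± stdev.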

[4] = tested on: NAADP-evoked Ca^2+ release; test: NAADP-evoked Ca2+ release in sea urchin egg homogenate; format: biochemical, Strongylocentrotus purpuratus; settings: NAADP 200 nM; at concentrations completely inhibiting cADPR-evoked signals
IP3-evoked Ca^2+ release = test: IP3-evoked Ca2+ release in sea urchin egg homogenate; format: biochemical, Strongylocentrotus purpuratus; settings: IP3 500 nM; at concentrations completely inhibiting cADPR-evoked signals
[5] = tested on: RyRs (ryanodine-evoked Ca^2+ release); test: ryanodine-evoked Ca2+ release in sea urchin egg homogenate; format: biochemical, Strongylocentrotus purpuratus; settings: ryanodine 100 μM
How it was run: (§2)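 Fluo-3-loaded S. purpuratus egg homogenate (1.25%, pH 7.2 intracellular-like medium, 17°C loading) was preincubated with increasing test compound concentrations. Release was then evoked by cADPR 300 nM, caffeine 15 mM or ryanodine 100 μM, with fluorescence read at ex 485/em 525 nm. Concentration-response data came from three independent biological experiments with four technical replicates each.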

[6] = tested on: RyRs (caffeine-evoked Ca^2+ release); test: caffeine-evoked Ca2+ release in sea urchin egg homogenate; format: biochemical, Strongylocentrotus purpuratus; settings: caffeine 15 mM
How it was run: as §2

[7] = tested on: human induced pluripotent stem cells (iPSCs); test: cardiomyocyte differentiation of induced pluripotent stem cells; format: cell-based; settings: 1 μM for 5 days, versus control cultures
How it was run: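 Human iPSCs derived from dermal fibroblasts were grown on Matrigel in mTeSR1 and differentiated by Wnt modulation (CHIR, then 5 μM IWP-4 at day 3). From day 0 they received 1 μM test compound (from a 10 mM DMSO stock) or DMSO for 23 h or 5 days. Troponin T-positive cells per Hoechst-stained nuclei were counted at day 8 or 15. Western blot troponin T was normalized to GAPDH as % vehicle. Three independent experiments, mean ± stdev.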

[8] = tested on: cADPR-sensitive Ca^2+ stores; format: biochemical, Strongylocentrotus purpuratus; settings: ≤100μM

RyR2, sequence (A0A5G2R1W3 20-4900): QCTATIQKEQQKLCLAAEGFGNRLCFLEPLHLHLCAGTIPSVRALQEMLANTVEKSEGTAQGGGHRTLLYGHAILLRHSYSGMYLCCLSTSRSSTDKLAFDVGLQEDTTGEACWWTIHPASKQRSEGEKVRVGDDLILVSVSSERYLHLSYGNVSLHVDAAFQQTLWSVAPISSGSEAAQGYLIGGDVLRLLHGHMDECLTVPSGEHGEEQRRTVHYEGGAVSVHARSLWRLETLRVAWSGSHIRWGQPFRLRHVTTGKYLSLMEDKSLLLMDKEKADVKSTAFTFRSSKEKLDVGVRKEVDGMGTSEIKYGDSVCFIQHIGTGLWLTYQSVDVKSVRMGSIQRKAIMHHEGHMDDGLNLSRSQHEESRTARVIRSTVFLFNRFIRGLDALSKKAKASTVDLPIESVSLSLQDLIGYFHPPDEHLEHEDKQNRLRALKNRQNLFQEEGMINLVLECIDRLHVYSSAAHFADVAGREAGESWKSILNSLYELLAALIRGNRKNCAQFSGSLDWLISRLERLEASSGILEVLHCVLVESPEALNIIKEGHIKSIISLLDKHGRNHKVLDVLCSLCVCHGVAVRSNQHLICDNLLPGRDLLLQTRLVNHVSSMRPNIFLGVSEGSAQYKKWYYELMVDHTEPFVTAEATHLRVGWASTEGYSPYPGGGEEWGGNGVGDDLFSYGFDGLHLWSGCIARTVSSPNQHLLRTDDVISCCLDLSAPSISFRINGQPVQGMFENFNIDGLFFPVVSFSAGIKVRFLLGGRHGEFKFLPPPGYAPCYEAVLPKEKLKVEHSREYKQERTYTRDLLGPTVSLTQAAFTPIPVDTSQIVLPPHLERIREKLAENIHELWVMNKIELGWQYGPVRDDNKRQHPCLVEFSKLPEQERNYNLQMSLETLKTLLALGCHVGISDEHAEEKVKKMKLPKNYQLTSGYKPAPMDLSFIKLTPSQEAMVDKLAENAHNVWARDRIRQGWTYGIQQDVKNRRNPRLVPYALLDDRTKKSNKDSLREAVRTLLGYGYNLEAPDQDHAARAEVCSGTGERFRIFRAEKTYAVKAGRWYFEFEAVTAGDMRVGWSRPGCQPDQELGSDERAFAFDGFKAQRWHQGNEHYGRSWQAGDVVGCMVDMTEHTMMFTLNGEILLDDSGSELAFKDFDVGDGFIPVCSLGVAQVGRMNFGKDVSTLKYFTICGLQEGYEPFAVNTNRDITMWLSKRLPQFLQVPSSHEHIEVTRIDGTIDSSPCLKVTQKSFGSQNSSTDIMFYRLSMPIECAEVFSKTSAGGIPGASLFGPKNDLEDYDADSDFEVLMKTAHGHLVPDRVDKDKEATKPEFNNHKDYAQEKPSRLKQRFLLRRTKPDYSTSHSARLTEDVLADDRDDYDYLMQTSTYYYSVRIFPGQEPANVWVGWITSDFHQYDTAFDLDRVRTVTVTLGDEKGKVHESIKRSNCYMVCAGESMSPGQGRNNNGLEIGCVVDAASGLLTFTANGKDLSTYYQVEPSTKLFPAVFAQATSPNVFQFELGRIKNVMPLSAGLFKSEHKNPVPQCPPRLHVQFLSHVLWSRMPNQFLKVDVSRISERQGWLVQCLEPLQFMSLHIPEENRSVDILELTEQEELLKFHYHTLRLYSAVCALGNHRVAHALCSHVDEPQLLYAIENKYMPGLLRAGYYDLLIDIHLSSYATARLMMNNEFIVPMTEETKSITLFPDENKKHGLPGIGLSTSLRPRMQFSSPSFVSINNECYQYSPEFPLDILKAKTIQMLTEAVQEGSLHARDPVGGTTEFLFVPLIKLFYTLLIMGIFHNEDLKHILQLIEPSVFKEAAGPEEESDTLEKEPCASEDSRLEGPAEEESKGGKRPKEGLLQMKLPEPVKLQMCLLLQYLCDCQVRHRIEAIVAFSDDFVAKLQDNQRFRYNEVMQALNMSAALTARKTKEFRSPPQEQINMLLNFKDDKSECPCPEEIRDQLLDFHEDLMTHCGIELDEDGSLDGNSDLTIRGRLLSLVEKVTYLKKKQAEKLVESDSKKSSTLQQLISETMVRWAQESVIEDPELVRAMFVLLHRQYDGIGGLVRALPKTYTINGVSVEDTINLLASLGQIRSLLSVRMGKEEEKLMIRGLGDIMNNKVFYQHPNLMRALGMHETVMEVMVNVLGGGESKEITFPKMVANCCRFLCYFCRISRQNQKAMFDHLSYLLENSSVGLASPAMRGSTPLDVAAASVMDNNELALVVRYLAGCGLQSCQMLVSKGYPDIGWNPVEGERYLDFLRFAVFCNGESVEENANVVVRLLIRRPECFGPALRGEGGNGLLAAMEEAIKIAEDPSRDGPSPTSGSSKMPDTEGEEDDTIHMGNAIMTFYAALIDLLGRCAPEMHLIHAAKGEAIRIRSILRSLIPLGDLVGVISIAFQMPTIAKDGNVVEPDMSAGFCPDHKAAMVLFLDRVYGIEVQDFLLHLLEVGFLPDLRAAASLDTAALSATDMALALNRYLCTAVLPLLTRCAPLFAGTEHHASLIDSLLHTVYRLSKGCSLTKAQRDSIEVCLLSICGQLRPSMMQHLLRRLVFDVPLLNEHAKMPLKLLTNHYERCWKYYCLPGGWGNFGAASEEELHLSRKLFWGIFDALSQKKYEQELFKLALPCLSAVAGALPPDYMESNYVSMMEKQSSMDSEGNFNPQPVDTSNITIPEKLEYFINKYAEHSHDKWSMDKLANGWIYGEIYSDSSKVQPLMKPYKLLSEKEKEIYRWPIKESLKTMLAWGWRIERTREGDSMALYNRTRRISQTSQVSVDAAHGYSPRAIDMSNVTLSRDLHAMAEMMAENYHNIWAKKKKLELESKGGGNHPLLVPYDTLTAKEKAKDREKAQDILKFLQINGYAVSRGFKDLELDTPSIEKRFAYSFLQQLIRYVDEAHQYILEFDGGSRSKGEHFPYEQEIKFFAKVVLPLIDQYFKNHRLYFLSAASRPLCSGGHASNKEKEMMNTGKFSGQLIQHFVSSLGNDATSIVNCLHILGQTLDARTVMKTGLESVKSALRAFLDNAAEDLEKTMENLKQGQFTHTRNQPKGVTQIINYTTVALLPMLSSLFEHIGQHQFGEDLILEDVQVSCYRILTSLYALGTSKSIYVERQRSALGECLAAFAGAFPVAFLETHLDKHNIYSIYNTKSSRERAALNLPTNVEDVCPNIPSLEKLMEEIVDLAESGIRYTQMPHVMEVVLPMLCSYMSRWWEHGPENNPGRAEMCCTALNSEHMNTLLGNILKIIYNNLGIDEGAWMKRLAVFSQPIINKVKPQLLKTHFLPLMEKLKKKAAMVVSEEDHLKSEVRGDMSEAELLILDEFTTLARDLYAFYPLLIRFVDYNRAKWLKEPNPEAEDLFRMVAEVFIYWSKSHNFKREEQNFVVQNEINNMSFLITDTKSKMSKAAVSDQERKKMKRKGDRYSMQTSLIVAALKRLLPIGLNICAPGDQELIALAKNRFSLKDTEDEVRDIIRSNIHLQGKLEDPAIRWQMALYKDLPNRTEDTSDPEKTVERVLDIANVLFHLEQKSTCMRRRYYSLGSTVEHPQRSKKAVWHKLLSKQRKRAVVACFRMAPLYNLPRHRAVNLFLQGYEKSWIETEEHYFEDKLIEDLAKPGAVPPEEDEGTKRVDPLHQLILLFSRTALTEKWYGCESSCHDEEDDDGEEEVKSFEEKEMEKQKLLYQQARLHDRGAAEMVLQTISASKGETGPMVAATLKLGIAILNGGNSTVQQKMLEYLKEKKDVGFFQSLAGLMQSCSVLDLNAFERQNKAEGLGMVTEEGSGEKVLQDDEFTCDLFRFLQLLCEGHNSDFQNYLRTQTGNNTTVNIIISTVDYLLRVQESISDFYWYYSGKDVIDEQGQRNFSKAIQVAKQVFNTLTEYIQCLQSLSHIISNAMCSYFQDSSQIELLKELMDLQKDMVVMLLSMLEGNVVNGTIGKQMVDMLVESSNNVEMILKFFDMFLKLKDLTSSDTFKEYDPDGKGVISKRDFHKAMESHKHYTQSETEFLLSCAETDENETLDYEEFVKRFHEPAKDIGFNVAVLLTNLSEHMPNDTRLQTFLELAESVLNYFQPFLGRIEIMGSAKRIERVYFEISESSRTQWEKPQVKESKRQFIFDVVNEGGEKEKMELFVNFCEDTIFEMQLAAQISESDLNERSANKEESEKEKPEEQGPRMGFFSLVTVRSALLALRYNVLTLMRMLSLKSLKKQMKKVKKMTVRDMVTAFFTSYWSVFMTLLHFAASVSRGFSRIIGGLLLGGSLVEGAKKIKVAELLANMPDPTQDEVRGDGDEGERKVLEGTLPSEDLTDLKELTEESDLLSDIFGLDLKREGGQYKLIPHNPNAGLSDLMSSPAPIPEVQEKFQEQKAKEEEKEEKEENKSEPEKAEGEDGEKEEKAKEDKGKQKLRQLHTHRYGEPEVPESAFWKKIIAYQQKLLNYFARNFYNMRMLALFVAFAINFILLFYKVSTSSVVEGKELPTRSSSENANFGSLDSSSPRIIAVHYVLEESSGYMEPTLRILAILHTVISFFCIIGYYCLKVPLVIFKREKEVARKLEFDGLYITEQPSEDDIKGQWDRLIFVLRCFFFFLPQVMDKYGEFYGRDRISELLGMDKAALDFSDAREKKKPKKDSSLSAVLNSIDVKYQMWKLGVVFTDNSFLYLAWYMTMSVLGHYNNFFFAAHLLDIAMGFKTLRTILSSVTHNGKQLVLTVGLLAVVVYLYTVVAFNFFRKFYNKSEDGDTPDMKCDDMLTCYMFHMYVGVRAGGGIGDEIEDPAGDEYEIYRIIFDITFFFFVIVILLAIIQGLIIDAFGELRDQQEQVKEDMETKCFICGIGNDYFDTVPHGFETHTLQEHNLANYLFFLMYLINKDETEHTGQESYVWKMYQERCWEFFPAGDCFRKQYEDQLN

Molecule: 8-Br-cADPR
effect on generation of cardiomyocytes [1]: promoted the generation of cardiomyocytes

Molecule: N=c1c2cc(Br)n3c2ncn1[C@@H]1O[C@H](COP(=O)(O)OP(=O)(O)OC[C@H]2O[C@@H]3C(O)[C@H]2O)C(O)C1O (some centres unmarked) [8-Br-7-deaza-cADPR]
mode of inhibition of cADPR action [2]: competitive inhibitors

Molecule: CNc1ccc2oc(C[C@H]3O[C@@]4(CC[C@H]3C)O[C@H]([C@H](C)C(=O)c3ccc[nH]3)[C@H](C)C[C@H]4C)nc2c1C(=O)O [A23187]
effect on cADPR-evoked Ca2+ responses in primary screen ([2]; 25 μM, positive control): inhibited
effect on NAADP-evoked Ca2+ responses in screen [3]: inhibited

IC50 ([2]; read-out: IC50, inhibition of cADPR-evoked Ca2+ release, sea urchin egg homogenate, cADPR 300 nM): 260 ± 23 nM
effect on [3H]-ryanodine binding (RyR1; contracting 30 μM free Ca2+): inhibited
effect on [3H]-ryanodine binding (RyR1; relaxed 100 nM free Ca2+): inhibited
effect on [3H]-ryanodine binding (RyR2; contracting 30 μM free Ca2+): inhibited
effect on [3H]-ryanodine binding (RyR2; relaxed 100 nM free Ca2+): inhibited
Molecule: CC1=C(C(=O)OC2CCCCC2)C(c2ccc([N+](=O)[O-])cc2)C2=C(CC(C)(C)CC2=O)N1 (centres unmarked) [FLI-06, cyclohexyl 2,7,7-trimethyl-4-(4-nitrophenyl)-5-oxo-1,4,5,6,7,8-hexahydroquinoline-3-carboxylate]
effect on cADPR-evoked Ca2+ signals ([2]; cADPR 300 nM): blocked
mode of inhibition of cADPR action [2]: non-competitive inhibition
effect on cADPR-evoked Ca2+ transient (U2OS cells): reduced
effect on NAADP-evoked Ca2+ release [4]: did not impact
effect on IP3-evoked Ca2+ release (IP3-evoked Ca^2+ release): did not impact
effect on ryanodine-evoked Ca2+ release [5]: blocked
effect on caffeine-evoked Ca2+ release [6]: blocked
contraction phenotype [7]: earlier contraction phenotype
expression of cardiomyocyte-specific troponin T [7]: enhanced expression
intrinsic agonist activity (Ca2+ elevation without cADPR) [8]: did not result from any intrinsic agonist activity

effect on [3H]-ryanodine binding (RyR1; contracting 30 μM free Ca2+): did not elicit any effects
effect on [3H]-ryanodine binding (RyR1; relaxed 100 nM free Ca2+): did not elicit any effects
effect on [3H]-ryanodine binding (RyR2; contracting 30 μM free Ca2+): did not elicit any effects
effect on [3H]-ryanodine binding (RyR2; relaxed 100 nM free Ca2+): did not elicit any effects
Molecule: N=c1c2ncn3c2ncn1[C@@H]1O[C@H](COP(=O)(O)OP(=O)(O)OC[C@H]2O[C@@H]3[C@H](O)[C@@H]2O)[C@@H](O)[C@H]1O [cADPR, cyclic adenosine 5′-diphosphate ribose]

Molecule: COC(=O)C1=C(C)NC(C)=C(C(=O)OC)C1c1ccccc1[N+](=O)[O-] [nifedipine, dimethyl 2,6-dimethyl-4-(2-nitrophenyl)-1,4-dihydropyridine-3,5-dicarboxylate]
inhibition of cADPR-evoked Ca2+ signals ([2]; 25 μM): ~3%

Molecule: COCCOC(=O)C1=C(C)NC(C)=C(C(=O)OC(C)C)C1c1cccc([N+](=O)[O-])c1 (centres unmarked) [nimodipine, 3-O-(2-methoxyethyl) 5-O-propan-2-yl 2,6-dimethyl-4-(3-nitrophenyl)-1,4-dihydropyridine-3,5-dicarboxylate]
inhibition of cADPR-evoked Ca2+ signals ([2]; 25 μM): ~5%

Molecule: NC(=S)c1ccc[n+]([C@@H]2O[C@H](COP(=O)([O-])OP(=O)(O)OC[C@H]3O[C@@H](n4cnc5c(N)ncnc54)[C@H](OP(=O)(O)O)[C@@H]3O)[C@@H](O)[C@H]2O)c1 [thio-NADP]
effect on NAADP-evoked Ca2+ responses in screen [3]: selectively desensitized
